Assay results taken from ChEMBL document CHEMBL1130097, “Synthesis and anti-HIV-1 activity of a series of 1-alkoxy-5-alkyl-6-(arylthio)uracils” (J Med Chem, 1997).
pEC50, pIC50: −log10 of the molar value.

Key:
[1] = (§1) Selectivity Index measured as ratio of CC50 to that of EC50.; type: functional
CEM-V [2] = assay: Cytotoxic concentration required to reduce the viability of mock-infected CEM-V cells by 50%; type: functional; conditions: Homo sapiens
CEM-V [3] = assay: Inhibition of HIV-1 replication in CEM-V cells; type: functional, cell-based; conditions: Homo sapiens
CEM-SS [4] = assay: Cytotoxic concentration required to reduce the viability of mock infected CEM-SS cells by 50%.; type: functional; conditions: Homo sapiens
[5] = test system: Human immunodeficiency virus 1; assay: Concentration required to achieve 50% protection of CEM-SS cells against the cytopathic effect of HIV-1.; type: functional, organism-based; conditions: Human immunodeficiency virus 1, CEM-SS
[6] = as §1; type: functional, CCRF-CEM
[7] = Effective concentration for inhibition of HIV-1 replication in human peripheral Blood mononuclear cells.(PBMCs); type: functional
How it was run: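 PBMCs from healthy seronegative donors were isolated on Ficoll-Hypaque and stimulated 24 h with PHA (10 μg/mL). Cells at 1×10^6 cells/mL were infected with HIV-1 HTLV-IIIB at MOI 0.01, with 2-h adsorption followed by three washes. Culture was in RPMI 1640 with IL-2 (2 U/mL) and 10% FBS with compound at 37 °C, split 1:2 with fresh drug on days 4 and 8. On day 12, supernatant p24 was measured by ELISA in triplicate. […] Means of two independent experiments run in duplicate.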

[8] = Cytotoxic concentration for inhibition of HIV-1 replication in human peripheral Blood mononuclear cells.(PBMCs); type: functional
[9] = Selectivity Index measured as ratio of CC50 to that of EC50 in PBMCs; type: functional
How it was run: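 HIV-1 (HTLV-IIIB) in PHA-stimulated PBMCs from healthy seronegative donors. Cells were infected at MOI 0.01 for 2 h, washed, then grown with compound in RPMI 1640 with IL-2 and 10% FBS at 37 °C. Cultures were split 1:2 with fresh compound on days 4 and 8. p24 was read by ELISA on day 12. Cytotoxicity was measured by [3H]thymidine incorporation. SI = CC50/EC50, means of two independent experiments in duplicate.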

CCRF-CEM [10] = assay: Effective concentration for inhibition of […] replication in CEM cells.; type: functional, cell-based; conditions: Homo sapiens
CCRF-CEM [11] = assay: Cytotoxic concentration for inhibition of […] replication in CEM cells.; type: functional; conditions: Homo sapiens
[12] = test system: Avian myeloblastosis virus; assay: Inhibitory effect on recombinant AMV reverse transcriptase (Avian Myeloblastosis Virus, AMV); type: functional
How it was run: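 Recombinant RT (0.05 unit each of HIV-1, AMV or Mo-MuLV enzyme) in 50 mM Tris-HCl pH 7.8, 50 mM KCl, 30 mM MgCl2, 1 mM DTT, 0.01% Triton X-100, with poly r(A)d(T)12-18 template and [3H]dTTP. Compounds added from DMSO (final below 1%), 1 h at 37 °C. Stopped with cold 20% TCA; precipitate counted.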

CEM-SS [13] = assay: Cytotoxic concentration required to reduce the viability of mock infected CEM-SS by 50%.; type: functional; conditions: Homo sapiens
[14] = test system: Avian myeloblastosis virus; assay: Inhibitory effect on recombinant AMV reverse transcriptase; type: functional
How it was run: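 Recombinant RT (0.05 unit of HIV-1, AMV or Mo-MuLV) in 50 mM Tris-HCl pH 7.8, 50 mM KCl, 30 mM MgCl2, 1 mM DTT and 0.01% Triton X-100. Template poly r(A)d(T)12-18 (5.0 μg) with 0.5 μCi [3H]dTTP. Compound added in DMSO (final below 1%), 1 h at 37 °C. Reaction stopped with cold 20% TCA and precipitate counted. […] Means of at least three independent experiments run in duplicate.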

| Compound | CC50 (CEM-SS [4]) | pEC50 [5] | Selectivity index [6] | also measured |
| --- | --- | --- | --- | --- |
| O=c1[nH]cnc2c1ncn2[C@H]1CC[C@@H](CO)O1 [DIDANOSINE] | – | – | – | Selectivity index [1]: > 3.6; CC50 (CEM-V [2]): > 10 µM; pEC50 (CEM-V [3]): 5.55 |
| CCCCOn1c(Sc2cc(C)cc(C)c2)c(C(C)C)c(=O)[nH]c1=O | 30 µM | 6.38 | 71 | – |
| CCCOn1c(Sc2cccc(C)c2)c(C(C)C)c(=O)[nH]c1=O | 40 µM | 6.01 | 41 | – |
| Cc1cc(C)cc(Sc2c(C3CC3)c(=O)[nH]c(=O)n2OCc2ccccc2)c1 | > 200 µM | 4.80 | >13 | – |
| CCc1c(Sc2cc(C)cc(C)c2)n(OCc2ccccc2)c(=O)[nH]c1=O | > 200 µM | 5.24 | >35 | – |
| Nc1ccn([C@H]2CC[C@@H](CO)O2)c(=O)n1 [ZALCITABINE] | > 10 µM | 6.72 | >53 | – |
| Cc1cn([C@H]2C[C@H](N=[N+]=[N-])[C@@H](CO)O2)c(=O)[nH]c1=O [ZIDOVUDINE] | > 1 µM | 8.35 | >220 | pEC50 [7]: 8.05; CC50 [8]: 149 µM; Selectivity index [9]: 16556 |
| Cc1cc(C)cc(Sc2c(C)c(=O)[nH]c(=O)n2OCCCO)c1 | 140 µM | 5.26 | 25 | – |
| Cc1cc(C)cc(Sc2c(C)c(=O)[nH]c(=O)n2OCc2ccccc2)c1 | > 200 µM | 5.00 | >20 | – |
| CCc1c(Sc2cc(C)cc(C)c2)n(OCCCO)c(=O)[nH]c1=O | 123 µM | 6.27 | 228 | – |
| COCCOn1c(Sc2cc(C)cc(C)c2)c(C(C)C)c(=O)[nH]c1=O | 96 µM | 6.37 | 223 | – |
| CCCOn1c(Sc2cc(C)cc(C)c2)c(CC)c(=O)[nH]c1=O | 54 µM | 6.46 | 154 | – |
| CCCOn1c(Sc2cccc(F)c2)c(C(C)C)c(=O)[nH]c1=O | 72 µM | 5.72 | 38 | – |
| CC(C)c1c(Sc2ccccc2)n(OCCCO)c(=O)[nH]c1=O | 170 µM | 4.72 | 8.9 | – |
| Cc1c(Sc2ccccc2)n(COCCO)c(=O)[nH]c1=O [HEPT] | – | – | 48 | pEC50 (CCRF-CEM [10]): 5.08; CC50 (CCRF-CEM [11]): 400 µM |
| Cc1cccc(Sc2c(C(C)C)c(=O)[nH]c(=O)n2OCCCO)c1 | 118 µM | 5.33 | 28 | – |
| CCCOn1c(Sc2ccccc2C)c(C(C)C)c(=O)[nH]c1=O | 41 µM | 4.86 | 2.9 | – |
| CCCOn1c(Sc2cc(C)cc(C)c2)c(C2CC2)c(=O)[nH]c1=O | 30 µM | 5.21 | 4.9 | – |
| O=C(O)P(=O)(O)O [FOSCARNET SODIUM] | – | – | – | pIC50 [12]: 5.03 |
| Cc1cc(C)cc(Sc2c(C(C)C)c(=O)[nH]c(=O)n2OCCCO)c1 | 75 µM | 6.72 | 395 | – |
| CCc1c(Sc2cc(C)cc(C)c2)n(OCCc2ccccc2)c(=O)[nH]c1=O | 36 µM | 6.34 | 78 | – |

| Compound | CC50 (CEM-SS [4]) | pEC50 [5] | Selectivity index [6] | also measured |
| --- | --- | --- | --- | --- |
| CCCOn1c(Sc2ccc(C)cc2)c(C(C)C)c(=O)[nH]c1=O | – | – | – | CC50 (CEM-SS [13]): 69 µM |
| CCCc1c(Sc2cc(C)cc(C)c2)n(OCCCO)c(=O)[nH]c1=O | 107 µM | 5.09 | 13 | – |
| CCCc1c(Sc2cc(C)cc(C)c2)n(OCc2ccccc2)c(=O)[nH]c1=O | 114 µM | 4.99 | 11 | – |
| Cc1cc(C)cc(Sc2c(C(C)C)c(=O)[nH]c(=O)n2OCCc2ccccc2)c1 | 15 µM | 6.31 | 31 | – |
| Cc1cc(C)cc(Sc2c(C(C)C)c(=O)[nH]c(=O)n2OCc2ccccc2)c1 | 24 µM | 5.07 | 2.8 | – |
| CC(C)c1c(Sc2cc(F)cc(F)c2)n(OCCCO)c(=O)[nH]c1=O | 150 µM | 5.12 | 20 | – |
| Cc1cc(C)cc(Sc2c(C3CC3)c(=O)[nH]c(=O)n2OCCCO)c1 | 128 µM | 4.82 | 8.5 | – |
| CCCOn1c(Sc2cc(C)cc(C)c2)c(CCC)c(=O)[nH]c1=O | 45 µM | 5.59 | 18 | – |
| CCCOn1c(Sc2cc(F)cc(F)c2)c(C(C)C)c(=O)[nH]c1=O | > 200 µM | 5.62 | >84 | – |
| Cc1cc(C)cc(Sc2c(C)c(=O)[nH]c(=O)n2OCCc2ccccc2)c1 | – | 5.51 | >39 | CC50 (CEM-SS [13]): > 121 µM |
| CCCOn1c(Sc2cc(C)cc(C)c2)c(C)c(=O)[nH]c1=O | 64 µM | 6.03 | 69 | – |
| CCCOn1c(Sc2ccccc2)c(C(C)C)c(=O)[nH]c1=O | 75 µM | 5.17 | 11 | – |
| Cc1cccc(CCOn2c(Sc3cc(C)cc(C)c3)c(C(C)C)c(=O)[nH]c2=O)c1 | 13 µM | 6.08 | 15 | – |
| CCCOn1c(Sc2cc(C)cc(C)c2)c(C(C)C)c(=O)[nH]c1=O | – | 7.19 | – | pIC50 [14]: < 4.00; pEC50 [7]: 6.82; CC50 [8]: 70 µM; CC50 (CEM-SS [13]): 33 µM |
| Cc1cc(C)cc(Sc2c(C3CC3)c(=O)[nH]c(=O)n2OCCc2ccccc2)c1 | 43 µM | 5.22 | 7.1 | – |
| CCCc1c(Sc2cc(C)cc(C)c2)n(OCCc2ccccc2)c(=O)[nH]c1=O | 29 µM | 6.15 | 41 | – |
| CC(C)c1c(Sc2cccc(F)c2)n(OCCCO)c(=O)[nH]c1=O | 3.4 µM | – | – | – |
| CCc1c(Sc2cc(C)cc(C)c2)n(OCCOC)c(=O)[nH]c1=O | 136 µM | 5.71 | 69 | – |
| Cc1cc(C)cc(Sc2c(C(C)C)c(=O)[nH]c(=O)n2OCCOc2ccccc2)c1 | 16 µM | 6.34 | 35 | – |
| CCCCOn1c(Sc2cc(C)cc(C)c2)c(CC)c(=O)[nH]c1=O | 40 µM | 6.01 | 41 | – |
